# Measured values as given in ChEMBL document CHEMBL4428098, “Facile synthesis of autophagonizer and evaluation of its activity to induce autophagic cell death in apoptosis-defective cell line” (Bioorg Med Chem Lett, 2016).
# Active and inactive are the calls of the source. The calls are words filed in the database; no cut-off is given here.
# Tests used:
# [1] = system: MEF; experiment: Induction of autophagic cell death in Bax/Bak double knockout MEF after 15 hrs by MTT assay; settings: Mus musculus
# [2] = system: HeLa; experiment: Induction of autophagy in human HeLa cells assessed as acidic vacuoles at 3 to 25 uM after 24 hrs by MDC/Hoechst 33342 staining based fluorescence assay; format: functional, cell-based
# Method in brief: (§1)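 Acidic vacuoles in HeLa cells after 24 h exposure, with DMSO vehicle control. Cells stained with MDC and imaged under the DAPI filter.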
# [3] = system: MEF; experiment: Induction of autophagy in wild-type MEF assessed as accumulation of acidic vacuoles at 2 to 4 uM after 15 hrs by MDC/Hoechst 33342 staining based fluorescence assay; format: functional, cell-based; settings: Mus musculus
# Method in brief: (§2)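 Wild-type and Bax/Bak double-knockout MEFs treated 15 h at the indicated concentrations alongside DMSO vehicle. Stained with Cyto-ID reagent (green) for autophagosomes and MDC (blue) for acidic vacuoles, then imaged.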
# [4] = system: HeLa; experiment: Induction of autophagic cell death in human HeLa cells after 24 hrs by MTT assay; format: functional, cell-based
# Method in brief: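 MTT viability assay in HeLa cells after 24 h treatment over a log concentration range, with DMSO vehicle control. Viable cells normalized to DMSO-treated cells as percent viability. EC50 estimated from a sigmoidal dose–response curve.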
# [5] = system: MEF; experiment: Induction of autophagy in wild-type MEF assessed as conversion of LC3-1 to LC3-2 at 2.5 to 5 uM after 15 hrs by Western blot analysis; format: functional, cell-based; settings: Mus musculus
# Method in brief: (§3)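 Wild-type and Bax/Bak double-knockout MEFs treated 15 h at the indicated concentrations with DMSO vehicle control. LC3-I to LC3-II conversion assessed by immunoblot.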
# [6] = system: MEF; experiment: Induction of autophagy in wild-type MEF assessed as autophagosome formation at 2 to 4 uM after 15 hrs by Cyto-ID reagent/ Hoechst 33342 staining based fluorescence assay; format: functional, cell-based; settings: Mus musculus
# Method in brief: as §2
# [7] = system: MEF; experiment: Induction of autophagic cell death in wild-type MEF after 15 hrs by MTT assay; settings: Mus musculus
# [8] = system: MEF; experiment: Induction of autophagy in Bax/Bak double knockout MEF assessed as accumulation of acidic vacuoles at 2 to 4 uM after 15 hrs by MDC/Hoechst 33342 staining based fluorescence assay; format: functional, cell-based; settings: Mus musculus
# Method in brief: as §2
# [9] = system: MEF; experiment: Induction of autophagy in Bax/Bak double knockout MEF assessed as conversion of LC3-1 to LC3-2 at 2.5 to 5 uM after 15 hrs by Western blot analysis; format: functional, cell-based; settings: Mus musculus
# Method in brief: as §3
# [10] = system: HeLa; experiment: Induction of autophagy in human HeLa cells assessed as accumulation of acidic vacuoles at 3 and 25 uM after 24 hrs by MDC/Hoechst 33342 staining based fluorescence assay; format: functional, cell-based
# Method in brief: as §1
# [11] = system: MEF; experiment: Induction of autophagy in Bax/Bak double knockout MEF assessed as autophagosome formation at 2 to 4 uM after 15 hrs by Cyto-ID reagent/ Hoechst 33342 staining based fluorescence assay; format: functional, cell-based; settings: Mus musculus
# Method in brief: as §2
# [12] = system: HeLa; experiment: Induction of autophagy in human HeLa cells assessed as accumulation of LC3-2 at 2.5 to 5 uM after 24 hrs by Western blot analysis; format: functional, cell-based
# Method in brief: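 Immunoblot of HeLa lysates for LC3-I to LC3-II conversion after 24 h treatment, with DMSO vehicle control and actin probed as reference.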
# [13] = system: HeLa; experiment: Induction of autophagy in human HeLa cells assessed as accumulation of acidic vacuoles after 24 hrs by MDC/Hoechst 33342 staining based fluorescence assay; format: functional, cell-based
# Method in brief: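 HeLa cells exposed 24 h over a dose range with DMSO vehicle control, then stained with MDC for acidic vacuoles. Fluorescence read at 335/512 nm (Ex/Em) and normalized to viable cell number from a parallel MTT assay. Per-cell signal expressed relative to DMSO-treated cells as fold intensity. Sigmoidal dose–response curve fitted.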
# [14] = system: HeLa; experiment: Induction of autophagic cell death in human HeLa cells at 8 uM after 24 hrs by MTT assay relative to control; format: functional
# Method in brief: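 HeLa cells exposed 24 h to compound at graded concentrations with DMSO vehicle control; viability read by MTT assay and viable cell number normalized against DMSO-treated cells to give percent viable cells.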
# [15] = system: HeLa; experiment: Induction of autophagy in human HeLa cells assessed as autophagosome formation after 24 hrs by Cyto-ID reagent/ Hoechst 33342 staining based fluorescence assay; format: functional, cell-based
# Method in brief: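 HeLa cells treated 24 h at various doses, DMSO as vehicle control. Stained with Hoechst 33342 and green Cyto-ID reagent and imaged under DAPI and GFP filters. Plate read at 340/480 nm (Hoechst) and 480/539 nm (Cyto-ID) Ex/Em. Cyto-ID fluorescence per cell taken relative to DMSO-treated cells, and a sigmoidal dose–response curve constructed.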
smiles,measurement,setting,value
O=C(NCCC1CCCC1)c1coc(CSc2nc3sc4c(c3c(=O)n2Cc2ccccc2)CCCC4)n1,EC50,[1],24.2 µM
same,Activity,[2],inactive
same,Activity,[3],inactive
same,EC50,[4],25 µM
same,Activity,[5],inactive
same,Activity,[6],inactive
same,EC50,[7],28.6 µM
same,Activity,[8],inactive
same,Activity,[9],inactive
same,Activity,[10],inactive
same,Activity,[11],inactive
O=C(NCCN1CCCC1)c1coc(CSc2nc3sc4c(c3c(=O)n2Cc2ccccc2)CCCC4)n1,EC50,[1],2.2 µM
same,Activity,[3],Active
same,Activity,[12],Active
same,EC50,[4],3.5 µM
same,Activity,[5],Active
same,Activity,[6],Active
same,EC50,[13],1.3 µM
same,fold change (FC),[14],5
same,Activity,[15],Dose-dependent effect
same,EC50,[15],3.5 µM
same,EC50,[7],2.1 µM
same,Activity,[8],Active
same,Activity,[9],Active
same,Activity,[11],Active
